Measured values published in ChEMBL document CHEMBL2311301, “Design, synthesis and characterization of novel 1,2-benzisothiazol-3(2H)-one and 1,3,4-oxadiazole hybrid derivatives: potent inhibitors of Dengue and West Nile virus NS2B/NS3 proteases” (Bioorg Med Chem, 2013).

Key:
West Nile virus [1] = experiment: Inhibition of WNV NS2B/NS3 protease using Bz-Nle-Lys-Arg-Arg-AMC as substrate at 10 uM by spectrofluorometric analysis relative to control
In short: (§1)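 Protease (DENV2 NS2B-NS3pro 25 nM; WNV NS2B-NS3pro with 5-residue linker 28 nM) incubated with inhibitor in DMSO, 15 min at 37 °C, in 200 mM Tris·HCl pH 9.5, 6 mM NaCl, 30% glycerol. Reaction started with 5.0 μM substrate. AMC release read at ex 380/em 460 nm. No-protease background subtracted; no-inhibitor control taken as 100%. Triplicates.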

West Nile virus [2] = experiment: Inhibition of WNV NS2B/NS3 protease using Bz-Nle-Lys-Arg-Arg-AMC as substrate at 25 uM by spectrofluorometric analysis relative to control; in short: as §1
dengue virus type 2 [3] = experiment: Inhibition of DENV2 NS2B/NS3 protease expressed in Escherichia coli Top 10 F' using Bz-Nle-Lys-Arg-Arg-AMC as substrate at 10 uM by spectroflorometer analysis relative to control; in short: as §1
dengue virus type 2 [4] = experiment: Inhibition of DENV2 NS2B/NS3 protease expressed in Escherichia coli Top 10 F' using Bz-Nle-Lys-Arg-Arg-AMC as substrate at 25 uM by spectroflorometer analysis relative to control; in short: as §1
[5] = Competitive inhibition of DENV2 NS2B/NS3 protease expressed in Escherichia coli Top 10 F' using Bz-Nle-Lys-Arg-Arg-AMC as substrate by Michaelis-Menten equation analysis; design: species or system dengue virus type 2
In short: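 DENV2 NS2B-NS3pro construct (NS2B hydrophilic cofactor joined to NS3 protease via Q-R), 25 nM, in 200 mM Tris·HCl pH 9.5, 6 mM NaCl, 30% glycerol, 0.1% CHAPS at 37 °C. Inhibitor at 0, 1.0, 3.0 and 5.0 μM; substrate 0-50 μM; started with enzyme. Initial rates from AMC fluorescence (ex 380/em 460 nm) every 1.5 min, under 5% conversion. Duplicates, repeated three times. Ki from secondary plot of Km,app against inhibitor.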

[6] = Inhibition of DENV2 NS2B/NS3 protease expressed in Escherichia coli Top 10 F' using Bz-Nle-Lys-Arg-Arg-AMC as substrate by spectroflorometer analysis relative to control; design: species or system dengue virus type 2
In short: (§2)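 IC50 run in the same single-point format (DENV2 protease 25 nM, WNV protease 28 nM; 15 min preincubation at 37 °C, pH 9.5 Tris buffer, 5.0 μM substrate, fluorescence ex 380/em 460 nm). Twelve inhibitor levels from 10 nM to 25 μM. IC50 from a sigmoidal fit of activity relative to the no-inhibitor control. Triplicates.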

[7] = Inhibition of WNV NS2B/NS3 protease using Bz-Nle-Lys-Arg-Arg-AMC as substrate by spectrofluorometric analysis relative to control; design: species or system West Nile virus; in short: as §2

Row | Structure (SMILES) | inhibition (West Nile virus [1]) | inhibition (West Nile virus [2]) | inhibition (dengue virus type 2 [3]) | inhibition (dengue virus type 2 [4]) | Ki [5] | IC50 [6] | IC50 [7]
1 | O=c1c2ccccc2sn1C(Cc1ccccc1)c1nnc(-c2ccccc2)o1 (centres undefined) | 51.7% | 64.1% | 56.7% | 69.2% | – | – | –
2 | COc1ccc(Cc2nnc(C(C)n3sc4ccccc4c3=O)o2)cc1 (centres undefined) | 4.17% | 9.79% | 8.08% | 17.8% | – | – | –
3 | CCOc1ccc(-c2nnc(C(Cc3ccccc3)n3sc4ccccc4c3=O)o2)cc1 (centres undefined) | 56.1% | 71.8% | 40.6% | 61.3% | – | – | –
4 | O=c1c2ccccc2sn1C(Cc1ccccc1)c1nnc(-c2ccco2)o1 (centres undefined) | 44.3% | 57.7% | 52.3% | 64.7% | – | – | –
5 | O=c1c2ccccc2sn1Cc1nnc(-c2cccc(Cl)c2)o1 | 6.15% | 9.15% | 5.21% | 16.7% | – | – | –
6 | CCc1nnc(C(Cc2ccccc2)n2sc3ccccc3c2=O)o1 (centres undefined) | 25.1% | 44.3% | 22.5% | 34.2% | – | – | –
7 | O=c1c2ccccc2sn1C(Cc1cccc(F)c1)c1nnc(-c2cccc(Cl)c2)o1 (centres undefined) | 27.4% | 35.6% | 16% | 31.6% | – | – | –
8 | O=c1c2ccccc2sn1C(Cc1ccccc1)c1nnc(-c2ccc(F)cc2)o1 (centres undefined) | 51.1% | 59.1% | 60.3% | 75.7% | – | – | –
9 | O=c1c2ccccc2sn1Cc1nnc(Cc2ccccc2)o1 | 8.27% | 14.7% | 3.56% | 16.4% | – | – | –
10 | O=c1c2ccccc2sn1Cc1nnc(-c2cccc(F)c2)o1 | 7.68% | 10.1% | 3.24% | 9.11% | – | – | –
11 | COc1ccc(Cc2nnc(Cn3sc4ccccc4c3=O)o2)cc1 | 5.96% | 8.68% | 5.27% | 7.9% | – | – | –
12 | O=c1c2ccccc2sn1C(CCc1ccccc1)c1nnc(-c2cccc(Cl)c2)o1 (centres undefined) | 23.9% | 33.9% | 26.1% | 35% | – | – | –
13 | O=c1c2ccccc2sn1C(Cc1ccccc1)c1nnc(-c2ccc(Cl)cc2)o1 (centres undefined) | 53.5% | 63.2% | 53.2% | 70.5% | – | – | –
14 | Cc1nnc(C(Cc2ccccc2)n2sc3ccccc3c2=O)o1 (centres undefined) | 22.3% | 40.4% | 20% | 31.6% | – | – | –
15 | O=c1c2ccccc2sn1C(Cc1ccccc1)c1nnc(-c2cccnc2)o1 (centres undefined) | 55.8% | 62.5% | 58.1% | 70% | – | – | –
16 | O=c1c2ccccc2sn1C(Cc1ccccc1)c1nnc(-c2cccc(F)c2)o1 (centres undefined) | 30.4% | 38.9% | 39% | 50.9% | – | – | –
17 | O=c1c2ccccc2sn1C(Cc1ccccc1)c1nnc(-c2cccs2)o1 (centres undefined) | 43.7% | 59.7% | 52.3% | 69.8% | – | – | –
18 | COc1ccc(Cc2nnc(C(Cc3ccccc3)n3sc4ccccc4c3=O)o2)cc1 (centres undefined) | 24.2% | 34.9% | 28.5% | 38.6% | – | – | –
19 | O=c1c2ccccc2sn1C(Cc1ccccc1)c1nnc(Cc2ccccc2)o1 (centres undefined) | 20.5% | 30.1% | 22.4% | 31.2% | – | – | –
20 | COc1ccc(-c2nnc(C(Cc3ccccc3)n3sc4ccccc4c3=O)o2)cc1 (centres undefined) | 68.6% | 73.4% | 65.5% | 80% | 3.61 µM | 3.75 µM | 4.22 µM
21 | CCCc1nnc(C(Cc2ccccc2)n2sc3ccccc3c2=O)o1 (centres undefined) | 34.9% | 46.2% | 25.6% | 36.7% | – | – | –
22 | N#Cc1ccc(-c2nnc(C(Cc3ccccc3)n3sc4ccccc4c3=O)o2)cc1 (centres undefined) | 63.6% | 70.9% | 63.9% | 72.9% | – | – | –
23 | O=c1c2ccccc2sn1C(Cc1ccccc1)c1nnc(-c2cccc(Cl)c2)o1 (centres undefined) | 29% | 43.1% | 34.3% | 42.1% | – | – | –
24 | O=c1c2ccccc2sn1C(Cc1ccccc1)c1nnc(-c2ccncc2)o1 (centres undefined) | 63.1% | 72.7% | 62.4% | 70.9% | – | – | –
